These results are taken from ChEMBL document CHEMBL4049407, “Positional Scanning Identifies the Molecular Determinants of a High Affinity Multi-Leucine Inhibitor for Furin and PACE4” (J Med Chem, 2017).

Square brackets hold non-standard residues; d marks the D form. Peptide text beside a SMILES is read from it. * marks the point of attachment. NH(4-amidinobenzyl) = N=C(N)c1ccc(CN*)cc1

For assay [1], the target named is T1, Proprotein convertase subtilisin/kexin type 6 (Homo sapiens, UniProt P29122).
T1 sequence (P29122 whole entry): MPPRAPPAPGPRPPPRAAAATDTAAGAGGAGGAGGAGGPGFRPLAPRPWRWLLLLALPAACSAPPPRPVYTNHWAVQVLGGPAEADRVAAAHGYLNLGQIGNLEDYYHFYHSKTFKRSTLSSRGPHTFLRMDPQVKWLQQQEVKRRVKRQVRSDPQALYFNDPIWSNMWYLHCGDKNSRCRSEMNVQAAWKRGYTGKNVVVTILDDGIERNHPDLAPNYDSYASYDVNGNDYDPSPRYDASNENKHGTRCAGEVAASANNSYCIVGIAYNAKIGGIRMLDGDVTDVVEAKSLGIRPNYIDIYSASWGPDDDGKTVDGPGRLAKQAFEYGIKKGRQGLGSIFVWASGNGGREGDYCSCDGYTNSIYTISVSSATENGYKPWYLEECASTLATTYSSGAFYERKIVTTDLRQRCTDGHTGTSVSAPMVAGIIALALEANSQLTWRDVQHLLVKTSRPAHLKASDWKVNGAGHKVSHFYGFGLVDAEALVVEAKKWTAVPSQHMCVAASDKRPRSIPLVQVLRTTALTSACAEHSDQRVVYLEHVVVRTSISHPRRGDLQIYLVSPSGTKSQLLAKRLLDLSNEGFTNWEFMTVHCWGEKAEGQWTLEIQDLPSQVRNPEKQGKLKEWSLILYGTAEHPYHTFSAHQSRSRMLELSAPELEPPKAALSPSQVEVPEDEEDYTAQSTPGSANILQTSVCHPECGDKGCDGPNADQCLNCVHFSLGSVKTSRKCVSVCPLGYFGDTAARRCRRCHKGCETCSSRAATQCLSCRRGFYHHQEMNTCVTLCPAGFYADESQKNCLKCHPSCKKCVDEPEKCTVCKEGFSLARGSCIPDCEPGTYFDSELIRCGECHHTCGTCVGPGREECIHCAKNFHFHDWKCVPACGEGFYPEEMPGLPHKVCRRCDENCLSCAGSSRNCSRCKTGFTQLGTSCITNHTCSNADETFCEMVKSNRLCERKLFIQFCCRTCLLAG
The experiment in a line: Inhibition of recombinant human PACE4 expressed in drosophila S2 cells using pyrGlu-Arg-Thr-Lys-Arg-7-amido-4-methylcoumarin as substrate after 60 mins by spectrofluorometry method. In kind it is cell-based. The method in brief: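 Human recombinant purified PACE4 at 2 units/100 µL (20.18 nM), in 20 mM BisTris pH 6.5, 1 mM CaCl2, 1.8 mg/mL BSA. Substrate 100 µM, KM 4.035 µM. Inhibitor 1 nM to 10 µM; 60 min at 37°C. Fluorescence ex 370 / em 460 nm. Ki by Morrison tight-binding equation; three independent experiments, mean ± SD.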

A further assay addresses Furin (Homo sapiens, UniProt P09958). The experiment in a line: Inhibition of recombinant human furin expressed in drosophila S2 cells using pyrGlu-Arg-Thr-Lys-Arg-7-amido-4-methylcoumarin as substrate after 60 mins by spectrofluorometry method. In kind it is cell-based. The method in brief:
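Human recombinant purified furin at 2 units/100 µL (0.54 nM), in 100 mM HEPES pH 7.5, 1 mM CaCl2, 1 mM β-mercaptoethanol, 1.8 mg/mL BSA. His-containing peptides run instead in 20 mM BisTris pH 6.5 with the same additives. Substrate 100 µM, KM 5.04 µM. Inhibitor 1 nM to 10 µM; 60 min at 37°C. Fluorescence ex 370 / em 460 nm. Ki by Morrison equation; triplicate experiments, mean ± SD.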

The species named for another assay is Homo sapiens. The experiment in a line: Selectivity index, ratio of Ki for recombinant human furin expressed in drosophila S2 cells to Ki for recombinant human PACE4 expressed in drosophila S2 cells. Type of assay: cell-based. The method, boiled down: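 Ratio Ki(furin)/Ki(PACE4). […] PACE4 buffer was BisTris pH 6.5; furin buffer was HEPES pH 7.5, or BisTris pH 6.5 for His peptides. Ki fitted by Morrison equation from three independent experiments.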

Another assay deals with DU-145. The assay can be described thus: Antiproliferative activity against human DU145 cells assessed as reduction in metabolic activity after 72 hrs by MTT assay. Type of assay: functional, cell-based. The following applies: DU-145, 72 h. The method in brief: (§1)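 Cells kept at 37°C, 5% CO2 in RPMI 1640 (DU145 with 5% FBS, 1500 cells/well; LNCaP with 10% FBS, 2500 cells/well) on poly-L-lysine coated plates. Peptides added 24 h after plating in fresh serum medium at 0, 1, 10, 25, 50, 75, 100, 250 µM for 72 h. MTT 1 mg/mL final for 4 h; formazan dissolved in 2-propanol HCl. Signal normalised to water vehicle; IC50 from dose-response curves.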
Background: Tetrazolium dyes change colour on reduction, which living cells bring about.

In the next assay the test system is LNCaP. The assay can be described thus: Antiproliferative activity against human LNCAP cells assessed as reduction in metabolic activity after 72 hrs by MTT assay. Type of assay: functional, cell-based. The method in brief:
as §1

Chain of Furin (P09958 whole entry): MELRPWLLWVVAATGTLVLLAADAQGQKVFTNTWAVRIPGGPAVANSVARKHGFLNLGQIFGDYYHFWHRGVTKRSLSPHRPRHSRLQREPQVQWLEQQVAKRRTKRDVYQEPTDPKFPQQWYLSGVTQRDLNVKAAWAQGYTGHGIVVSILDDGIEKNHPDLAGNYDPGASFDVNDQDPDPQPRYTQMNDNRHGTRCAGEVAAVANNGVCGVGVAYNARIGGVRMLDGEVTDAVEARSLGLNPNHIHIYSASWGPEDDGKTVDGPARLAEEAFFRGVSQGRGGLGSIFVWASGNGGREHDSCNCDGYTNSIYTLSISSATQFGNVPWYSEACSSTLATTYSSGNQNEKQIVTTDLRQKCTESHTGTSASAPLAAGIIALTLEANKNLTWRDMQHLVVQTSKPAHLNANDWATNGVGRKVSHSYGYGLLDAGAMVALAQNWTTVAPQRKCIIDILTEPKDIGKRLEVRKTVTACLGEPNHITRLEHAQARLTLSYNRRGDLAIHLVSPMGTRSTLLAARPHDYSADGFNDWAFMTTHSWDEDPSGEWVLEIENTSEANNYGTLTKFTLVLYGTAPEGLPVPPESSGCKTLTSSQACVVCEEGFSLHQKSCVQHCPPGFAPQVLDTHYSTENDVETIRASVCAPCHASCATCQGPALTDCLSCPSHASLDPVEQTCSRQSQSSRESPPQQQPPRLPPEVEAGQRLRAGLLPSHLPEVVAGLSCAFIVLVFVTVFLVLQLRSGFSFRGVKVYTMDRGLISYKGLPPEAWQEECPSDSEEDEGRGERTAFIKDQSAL

Regarding `CC(=O)N[C@@H](Cc1c[nH]c2ccccc12)C(=O)N[C@@H](CC(C)C)C(=O)N[C@@H](CC(C)C)C(=O)N[C@@H](CC(C)C)C(=O)N[C@@H](CCCNC(=N)N)C(=O)N[C@H](C(=O)N[C@@H](CCCCN)C(=O)NCc1ccc(C(=N)N)cc1)C(C)C` (Ac-WLLLRVK-{NH(4-amidinobenzyl)}), the results for the Ki (in assay [1]; on Furin) were 9 nM and 6 nM, respectively. For the same molecule, the Ratio Ki in the assay filed under Homo sapiens amounted to 0.7. For the same molecule, the IC50 in the assay on DU-145 is 23 µM; in the assay on LNCaP, 39 µM.
In the case of `CC[C@H](C)[C@H](NC(=O)[C@H](CC(C)C)NC(=O)[C@H](CC(C)C)NC(=O)[C@H](CC(C)C)NC(C)=O)C(=O)N[C@@H](CCCNC(=N)N)C(=O)N[C@H](C(=O)N[C@@H](CCCCN)C(=O)NCc1ccc(C(=N)N)cc1)C(C)C` (Ac-LLLIRVK-{NH(4-amidinobenzyl)}), the results for the Ki (in assay [1]; on Furin) were 8 nM and 27 nM, respectively. The Ratio Ki in the assay listed under Homo sapiens amounted to 3.4. Also, the half-inhibitory concentration (IC50) with DU-145 is 50 µM; with LNCaP it was 28 µM.
As for `CC[C@H](C)[C@H](NC(=O)[C@H](CC(C)C)NC(=O)[C@H](CC(C)C)NC(C)=O)C(=O)N[C@H](C(=O)N[C@@H](CCCNC(=N)N)C(=O)N[C@H](C(=O)N[C@@H](CCCCN)C(=O)NCc1ccc(C(=N)N)cc1)C(C)C)[C@@H](C)CC`, the results for the Ki (in assay [1]; at Furin) were 9.8 nM and 8.1 nM, respectively. Moreover, the Ratio Ki in the assay listed under Homo sapiens turned out to be 0.8. Moreover, the results for the IC50 with DU-145 and with LNCaP were 20 µM and 30 µM, respectively.
`CC[C@H](C)[C@H](NC(=O)[C@H](CC(C)C)NC(=O)[C@H](CC(C)C)NC(C)=O)C(=O)N[C@@H](CC(C)C)C(=O)N[C@@H](CCCNC(=N)N)C(=O)N[C@H](C(=O)N[C@@H](CCCCN)C(=O)NCc1ccc(C(=N)N)cc1)C(C)C` (Ac-LLILRVK-{NH(4-amidinobenzyl)}): the inhibitory constant (Ki) came to 10 nM in assay [1] and 30 nM at Furin. In addition, in the assay filed under Homo sapiens, the Ratio Ki stood at 3. The results for the IC50 with DU-145 and in the assay with LNCaP were 32 µM and 80 µM, respectively.
Regarding `CC(=O)N[C@H](CC(C)C)C(=O)N[C@@H](CC(C)C)C(=O)N[C@@H](CC(C)C)C(=O)N[C@@H](CC(C)C)C(=O)N[C@@H](CCCNC(=N)N)C(=O)N[C@H](C(=O)N[C@@H](CCCCN)C(=O)NCc1ccc(C(=N)N)cc1)C(C)C` (Ac-[dL]LLLRVK-{NH(4-amidinobenzyl)}), the results for the Ki (in assay [1]; on Furin) were 4.9 nM and 9.8 nM, respectively. Moreover, the Ratio Ki in the assay filed under Homo sapiens worked out at 2. Also, the concentration for half-maximal inhibition (IC50) was determined as 25 µM in the assay on DU-145 and 40 µM in the assay on LNCaP.
Take `CC(=O)N[C@@H](CCC(=O)O)C(=O)N[C@@H](CC(C)C)C(=O)N[C@@H](CC(C)C)C(=O)N[C@@H](CC(C)C)C(=O)N[C@@H](CCCNC(=N)N)C(=O)N[C@H](C(=O)N[C@@H](CCCCN)C(=O)NCc1ccc(C(=N)N)cc1)C(C)C` (Ac-ELLLRVK-{NH(4-amidinobenzyl)}): the inhibitory constant (Ki) came out at 8 nM in assay [1] and 7 nM at Furin. Further, the Ratio Ki in the assay listed under Homo sapiens stood at 0.9. For the same molecule, the concentration for half-maximal inhibition (IC50) in the assay with DU-145 worked out at 150 µM; with LNCaP, 120 µM.
In the case of `CC(=O)N[C@@H](Cc1ccc(O)cc1)C(=O)N[C@@H](CC(C)C)C(=O)N[C@@H](CC(C)C)C(=O)N[C@@H](CC(C)C)C(=O)N[C@@H](CCCNC(=N)N)C(=O)N[C@H](C(=O)N[C@@H](CCCCN)C(=O)NCc1ccc(C(=N)N)cc1)C(C)C` (Ac-YLLLRVK-{NH(4-amidinobenzyl)}), the inhibition constant (Ki) in assay [1] amounted to 6.2 nM; at Furin, 4 nM. In addition, the Ratio Ki in the assay listed under Homo sapiens turned out to be 0.6. Also, the half-maximal inhibitory concentration (IC50) was found to be 23 µM in the assay on DU-145 and 160 µM in the assay with LNCaP.
For `CC(=O)N[C@H](C(=O)N[C@@H](CC(C)C)C(=O)N[C@@H](CC(C)C)C(=O)N[C@@H](CC(C)C)C(=O)N[C@@H](CCCNC(=N)N)C(=O)N[C@H](C(=O)N[C@@H](CCCCN)C(=O)NCc1ccc(C(=N)N)cc1)C(C)C)[C@@H](C)O` (Ac-TLLLRVK-{NH(4-amidinobenzyl)}), the Ki in assay [1] is 4 nM; at Furin, 2.4 nM. The Ratio Ki in the assay listed under Homo sapiens was 0.6. The half-maximal inhibitory concentration (IC50) turned out to be 140 µM with DU-145 and 110 µM in the assay with LNCaP.
`CC(=O)N[C@@H](CC(C)C)C(=O)N[C@@H](Cc1ccccc1)C(=O)N[C@@H](CC(C)C)C(=O)N[C@@H](CC(C)C)C(=O)N[C@@H](CCCNC(=N)N)C(=O)N[C@H](C(=O)N[C@@H](CCCCN)C(=O)NCc1ccc(C(=N)N)cc1)C(C)C` (Ac-LFLLRVK-{NH(4-amidinobenzyl)}): the results for the inhibition constant Ki (in assay [1]; on Furin) were 8 nM and 7 nM, respectively. The Ratio Ki in the assay filed under Homo sapiens amounted to 0.9. Besides, the figures for the IC50 with DU-145 and in the assay with LNCaP were 36 µM and 31 µM, respectively.
For `CC(=O)N[C@@H](CC(C)C)C(=O)N[C@@H](CC(C)C)C(=O)N[C@@H](CC(C)C)C(=O)N[C@H](C(=O)N[C@@H](CCCNC(=N)N)C(=O)N[C@H](C(=O)N[C@@H](CCCCN)C(=O)NCc1ccc(C(=N)N)cc1)C(C)C)C(C)C` (Ac-LLLVRVK-{NH(4-amidinobenzyl)}), the Ki in assay [1] stood at 2.1 nM; on Furin it was 4 nM. Moreover, the Ratio Ki in the assay listed under Homo sapiens is 1.9. Further, the values for the concentration for half-maximal inhibition (IC50) with DU-145 and with LNCaP were 45 µM and 60 µM, respectively.
In the same order, the values of `CC(=O)N[C@@H](CC(C)C)C(=O)N[C@@H](CC(C)C)C(=O)N[C@@H](Cc1ccccc1)C(=O)N[C@@H](CC(C)C)C(=O)N[C@@H](CCCNC(=N)N)C(=O)N[C@H](C(=O)N[C@@H](CCCCN)C(=O)NCc1ccc(C(=N)N)cc1)C(C)C` (Ac-LLFLRVK-{NH(4-amidinobenzyl)}) are 16 nM, 5 nM, 0.3, 38 µM and 40 µM.
In the case of `CC(=O)N[C@@H](CC(C)C)C(=O)N[C@@H](Cc1c[nH]c2ccccc12)C(=O)N[C@@H](CC(C)C)C(=O)N[C@@H](CC(C)C)C(=O)N[C@@H](CCCNC(=N)N)C(=O)N[C@H](C(=O)N[C@@H](CCCCN)C(=O)NCc1ccc(C(=N)N)cc1)C(C)C` (Ac-LWLLRVK-{NH(4-amidinobenzyl)}), the Ki in assay [1] amounted to 8 nM; on Furin it was 13 nM. In addition, the Ratio Ki in the assay listed under Homo sapiens stood at 1.6. The half-inhibitory concentration (IC50) was found to be 35 µM with DU-145 and 50 µM in the assay with LNCaP.
For `CC(=O)N[C@@H](CC(C)C)C(=O)N[C@@H](CC(C)C)C(=O)N[C@@H](CC(C)C)C(=O)N[C@@H](Cc1ccccc1)C(=O)N[C@@H](CCCNC(=N)N)C(=O)N[C@H](C(=O)N[C@@H](CCCCN)C(=O)NCc1ccc(C(=N)N)cc1)C(C)C` (Ac-LLLFRVK-{NH(4-amidinobenzyl)}), the results for the Ki (in assay [1]; on Furin) were 4 nM and 6 nM, respectively. The Ratio Ki in the assay filed under Homo sapiens came to 1.5. Besides, the IC50 in the assay on DU-145 worked out at 40 µM; with LNCaP, 50 µM.
With `CC(=O)N[C@H](C(=O)N[C@@H](CC(C)C)C(=O)N[C@@H](CC(C)C)C(=O)N[C@@H](CC(C)C)C(=O)N[C@@H](CCCNC(=N)N)C(=O)N[C@H](C(=O)N[C@@H](CCCCN)C(=O)NCc1ccc(C(=N)N)cc1)C(C)C)C(C)C` (Ac-VLLLRVK-{NH(4-amidinobenzyl)}), the inhibitory constant (Ki) was 5 nM in assay [1] and 4 nM at Furin. The Ratio Ki in the assay listed under Homo sapiens is 0.8. For the same molecule, the IC50 with DU-145 came to 75 µM; in the assay on LNCaP it was 70 µM.

As a reminder, the Ki is the dissociation constant of the complex between target and ligand, obtained from inhibition or displacement. As usually defined, the IC50 is the concentration at which inhibition is half-maximal.
